Results on 6 molecules are retold here after ChEMBL document CHEMBL1944618, “Synthesis and antifungal activity of a new series of 2-(1H-imidazol-1-yl)-1-phenylethanol derivatives” (Eur J Med Chem, 2012).

Converted amounts (≈) assume the structure as drawn. A value given as a limit tells only on which side of the number the result lay.

Type in all cases: functional
For assay [1], the system named is Candida albicans. Kind of assay: Antifungal activity against Candida albicans after 48 hrs by M27-A3 CLSI method. Put shortly: (§1)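 Broth microdilution in RPMI 1640, two-fold serial dilutions, final test range 0.125–64 µg mL-1 (fluconazole reference 0.0078–128 µg mL-1). Inoculum 1.0×10^3–1.5×10^3 cells mL-1 from yeasts grown 24 h at 35 °C on Sabouraud dextrose agar. Incubation 35 °C, read at 48 h. MIC = lowest concentration giving >50% turbidity decrease versus growth control. Run three times in triplicate. C. parapsilosis ATCC22019 served as QC.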

The test system of assay [2] is Candida albicans. Kind of assay: Antifungal activity against Candida albicans ATCC 24433 after 48 hrs by M27-A3 CLSI method. Conditions: Candida albicans, ATCC 24433, 48 h; read-out: MIC. Put shortly:
as §1

The test system of assay [3] is Candida albicans. Kind of assay: Antifungal activity against Candida albicans ATCC 3153 after 48 hrs by M27-A3 CLSI method. The conditions noted are these: ATCC 3153, 48 h. Put shortly:
as §1

Assay [4] relates to Candida albicans. Kind of assay: Antifungal activity against Candida albicans ATCC 10231 after 48 hrs by M27-A3 CLSI method. The conditions noted are these: ATCC 10231, 48 h. Put shortly:
as §1

Assay [5] has as its system Candida albicans. Kind of assay: Antifungal activity against Candida albicans ATCC 76615 after 48 hrs by M27-A3 CLSI method. Conditions: ATCC 76615, 48 h. Put shortly:
as §1

The next assay relates to Candida. Kind of assay: Antifungal activity against Candida sp. after 48 hrs by M27-A3 CLSI method. Put shortly: as §1
The test system of assay [6] is Candida parapsilosis. Kind of assay: Antifungal activity against Candida parapsilosis ATCC 22019 after 48 hrs by M27-A3 CLSI method. The conditions noted are these: Lodderomyces parapsilosis, ATCC 22019, 48 h. Put shortly: as §1
The subject of assay [7] is Candida parapsilosis. Kind of assay: Antifungal activity against Candida parapsilosis DSM 11224 after 48 hrs by M27-A3 CLSI method. The conditions noted are these: Lodderomyces parapsilosis, DSM 11224, 48 h; read-out: MIC. Put shortly:
as §1

Assay [8] deals with Candida tropicalis. Kind of assay: Antifungal activity against Candida tropicalis PMC 0910 after 48 hrs by M27-A3 CLSI method. Conditions: PMC 0910, 48 h. Put shortly: as §1
For assay [9], the system named is Candida tropicalis. Kind of assay: Antifungal activity against Candida tropicalis DSM 11953 after 48 hrs by M27-A3 CLSI method. The conditions noted are these: DSM 11953, 48 h. Put shortly: as §1
Assay [10] has as its system Pichia kudriavzevii. Kind of assay: Antifungal activity against Candida krusei DSM 6128 after 48 hrs by M27-A3 CLSI method. The conditions noted are these: DSM 6128, 48 h. Put shortly: as §1
The test system of a further assay is Nakaseomyces glabratus. Kind of assay: Antifungal activity against Candida glabrata PMC 0805 after 48 hrs by M27-A3 CLSI method. Conditions: PMC 0805, 48 h. Put shortly:
as §1

Assay [11] deals with Pichia kudriavzevii. Kind of assay: Antifungal activity against Candida krusei PMC 0613 after 48 hrs by M27-A3 CLSI method. The conditions noted are these: Pichia kudriavzevii, PMC 0613, 48 h; read-out: MIC. Put shortly:
as §1

For orientation: MIC means the lowest concentration that inhibits growth of the organism. The MIC50 is the lowest concentration that inhibits either 50% of growth or 50% of the strains tested, depending on the study. The low end stands for higher susceptibility, the high end for lower susceptibility. What is called MIC90 is the lowest concentration that inhibits either 90% of growth or 90% of the strains tested, depending on the study. Low readings indicate greater potency, high ones weaker potency.

As to `O=C(OC(Cn1ccnc1)c1ccc(C(F)(F)F)cc1)c1cccc(C(F)(F)F)c1` (racemic), the MIC was 91.4 µg/mL (≈ 213 µM) with Candida albicans [1]; at least 64 µg/mL in the assay with Candida albicans [2]; at least 64 µg/mL in the assay on Candida albicans [3]; 64 µg/mL (≈ 149 µM) in the assay with Candida albicans [4]; at least 64 µg/mL against Candida albicans [5]; 100 µg/mL (≈ 233 µM) in the assay with Candida. Moreover, the MIC with Candida parapsilosis [6] was 64 µg/mL (≈ 149 µM); in the assay with Candida parapsilosis [7], above 64 µg/mL; with Candida tropicalis [8], 32 µg/mL (≈ 74.7 µM); against Candida tropicalis [9], above 64 µg/mL; in the assay on Pichia kudriavzevii [10], above 64 µg/mL; in the assay with Nakaseomyces glabratus, above 64 µg/mL. The MIC in the assay with Pichia kudriavzevii [11] was found to be 64 µg/mL (≈ 149 µM). Moreover, the MIC50 against Candida albicans [1] came out at 64 µg/mL (≈ 149 µM); with Candida it was 128 µg/mL (≈ 299 µM). The MIC90 against Candida albicans [1] and in the assay on Candida was 128 µg/mL (≈ 299 µM) in each case.

As for `O=C(OC(Cn1ccnc1)c1ccccc1)c1cccc(C(F)(F)F)c1` (racemic), the MIC was 91.4 µg/mL (≈ 254 µM) in the assay with Candida albicans [1]; at least 64 µg/mL in the assay with Candida albicans [2]; at least 64 µg/mL against Candida albicans [3]; 32 µg/mL (≈ 88.8 µM) in the assay on Candida albicans [4]; at least 64 µg/mL against Candida albicans [5]; 85 µg/mL (≈ 236 µM) with Candida. Besides, the MIC is 64 µg/mL (≈ 178 µM) with Candida parapsilosis [6]; 8 µg/mL (≈ 22.2 µM) in the assay with Candida parapsilosis [7]; 32 µg/mL (≈ 88.8 µM) in the assay with Candida tropicalis [8]; above 64 µg/mL against Candida tropicalis [9]; above 64 µg/mL against Pichia kudriavzevii [10]; above 64 µg/mL with Nakaseomyces glabratus. Moreover, the MIC with Pichia kudriavzevii [11] stood at 64 µg/mL (≈ 178 µM). For the same molecule, the MIC50 against Candida albicans [1] and against Candida was 64 µg/mL (≈ 178 µM) each time. The MIC90 against Candida albicans [1] and in the assay on Candida was 128 µg/mL (≈ 355 µM) throughout.

`O=C(OC(Cn1ccnc1)c1ccc(F)cc1)c1cccc(C(F)(F)F)c1` (racemic; 3b): the MIC was 27.7 µg/mL (≈ 73.2 µM) with Candida albicans [1]; 16 µg/mL (≈ 42.3 µM) in the assay with Candida albicans [2]; 2 µg/mL (≈ 5.29 µM) against Candida albicans [3]; 8 µg/mL (≈ 21.1 µM) with Candida albicans [4]; above 64 µg/mL in the assay on Candida albicans [5]; 52.9 µg/mL (≈ 140 µM) against Candida. The MIC was above 8 µg/mL with Candida parapsilosis [6]; 4 µg/mL (≈ 10.6 µM) in the assay on Candida parapsilosis [7]; above 64 µg/mL against Candida tropicalis [8]; 4 µg/mL (≈ 10.6 µM) against Candida tropicalis [9]; above 64 µg/mL against Pichia kudriavzevii [10]; above 64 µg/mL against Nakaseomyces glabratus. Besides, the MIC in the assay on Pichia kudriavzevii [11] came to 8 µg/mL (≈ 21.1 µM). The MIC50 against Candida albicans [1] and against Candida was 8 µg/mL (≈ 21.1 µM) each time. Moreover, the results for the MIC90 against Candida albicans [1] and in the assay on Candida were 16 µg/mL (≈ 42.3 µM) and 128 µg/mL (≈ 338 µM), respectively.

`OC(Cn1ccnc1)c1ccc(F)cc1` (racemic): the MIC in the assay on Candida albicans [1] is 101 µg/mL (≈ 491 µM); with Candida albicans [2], above 64 µg/mL; against Candida albicans [3], 32 µg/mL (≈ 155 µM); with Candida albicans [4] it was above 64 µg/mL; against Candida albicans [5], above 64 µg/mL; in the assay with Candida, 104 µg/mL (≈ 504 µM). Also, the MIC in the assay with Candida parapsilosis [6] was above 64 µg/mL; in the assay with Candida parapsilosis [7], above 64 µg/mL; in the assay on Candida tropicalis [8], 16 µg/mL (≈ 77.6 µM); with Candida tropicalis [9] it was above 64 µg/mL; against Pichia kudriavzevii [10], above 64 µg/mL; with Nakaseomyces glabratus it was 16 µg/mL (≈ 77.6 µM). For the same molecule, the MIC in the assay on Pichia kudriavzevii [11] turned out to be 64 µg/mL (≈ 310 µM). In addition, the MIC50 in the assay with Candida albicans [1] and with Candida was 128 µg/mL (≈ 621 µM) throughout. Further, the MIC90 in the assay with Candida albicans [1] and against Candida was 128 µg/mL (≈ 621 µM) each time.

Regarding `OC(Cn1ccnc1)c1ccc(Cl)cc1` (racemic), the MIC against Candida albicans [1] is 112 µg/mL (≈ 503 µM); in the assay with Candida albicans [2], above 64 µg/mL; against Candida albicans [3], above 32 µg/mL; against Candida albicans [4], above 64 µg/mL; with Candida albicans [5], above 64 µg/mL; with Candida, 108 µg/mL (≈ 485 µM). Moreover, the MIC is above 64 µg/mL in the assay with Candida parapsilosis [6]; 64 µg/mL (≈ 287 µM) in the assay with Candida parapsilosis [7]; above 64 µg/mL against Candida tropicalis [8]; above 64 µg/mL in the assay with Candida tropicalis [9]; above 64 µg/mL with Pichia kudriavzevii [10]; above 64 µg/mL against Nakaseomyces glabratus. The MIC with Pichia kudriavzevii [11] came out at 16 µg/mL (≈ 71.9 µM). In addition, the MIC50 against Candida albicans [1] and in the assay with Candida was 128 µg/mL (≈ 575 µM) each time. For the same molecule, the MIC90 in the assay with Candida albicans [1] and in the assay with Candida was 128 µg/mL (≈ 575 µM) in each case.

Take `O=C(COc1ccccc1)OC(Cn1ccnc1)c1ccc(F)cc1` (racemic): the MIC is 76.6 µg/mL (≈ 225 µM) against Candida albicans [1]; 16 µg/mL (≈ 47 µM) in the assay on Candida albicans [2]; at least 64 µg/mL against Candida albicans [3]; 8 µg/mL (≈ 23.5 µM) against Candida albicans [4]; above 64 µg/mL in the assay with Candida albicans [5]; 61.1 µg/mL (≈ 180 µM) against Candida. Further, the MIC is above 64 µg/mL against Candida parapsilosis [6]; 4 µg/mL (≈ 11.8 µM) in the assay with Candida parapsilosis [7]; 1 µg/mL (≈ 2.94 µM) against Candida tropicalis [8]; above 64 µg/mL with Candida tropicalis [9]; above 64 µg/mL with Pichia kudriavzevii [10]; 16 µg/mL (≈ 47 µM) in the assay with Nakaseomyces glabratus. Moreover, the MIC in the assay on Pichia kudriavzevii [11] is 16 µg/mL (≈ 47 µM). Moreover, the MIC50 in the assay with Candida albicans [1] was found to be 64 µg/mL (≈ 188 µM); in the assay with Candida, 4 µg/mL (≈ 11.8 µM). In addition, the MIC90 in the assay on Candida albicans [1] and against Candida was 128 µg/mL (≈ 376 µM) in each case.
